Data reported in ChEMBL document CHEMBL1140274, “Synthesis of (1,4)-naphthoquinono-[3,2-c]-1H-pyrazoles and their (1,4)-naphthohydroquinone derivatives as antifungal, antibacterial, and anticancer agents” (2005).
Converted amounts (≈) assume the structure as drawn.

How the values were obtained:
Candida albicans = test: In-vitro minimum inhibitory concentration against the growth of Candida albicans; assay type: functional
Summary of the method: (§1)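 Broth microdilution following NCCLS, run in 96-well plates with RPMI 1640 medium buffered with MOPS. The MIC was the endpoint against each fungal isolate.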

Enterococcus faecalis = test: In-vitro minimum inhibitory concentration against the growth of Streptococcus faecalis; assay type: functional
Summary of the method: (§2)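 Broth microdilution following NCCLS against each bacterial strain, with the MIC taken as the endpoint.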

Cryptococcus neoformans = test: In-vitro minimum inhibitory concentration against the growth of Cryptococcus neoformans; assay type: functional; summary of the method: as §1
Candida parapsilosis = test: In-vitro minimum inhibitory concentration against the growth of Candida parapsilosis (ATCC 22019); assay type: functional; conditions: Lodderomyces parapsilosis; summary of the method: as §1
Klebsiella pneumoniae = test: In-vitro minimum inhibitory concentration against the growth of Klebsiella pneumoniae; assay type: functional; summary of the method: as §2
Escherichia coli = test: In-vitro minimum inhibitory concentration against the growth of Escherichia coli; assay type: functional; summary of the method: as §2
Staphylococcus aureus = test: In-vitro minimum inhibitory concentration against the growth of Staphylococcus aureus; assay type: functional; summary of the method: as §2
Trichophyton benhamiae = test: In-vitro minimum inhibitory concentration against the growth of Trichophyton mentagrophytes; assay type: functional, Trichophyton mentagraphytes; summary of the method: as §1
Aspergillus fumigatus = test: In-vitro minimum inhibitory concentration against the growth of Aspergillus fumigatus; assay type: functional; summary of the method: as §1
Sporothrix schenckii = test: In-vitro minimum inhibitory concentration against the growth of Sporothrix schenckii; assay type: functional; summary of the method: as §1
Pseudomonas aeruginosa = test: In-vitro minimum inhibitory concentration against the growth of Pseudomonas aeruginosa; assay type: functional; summary of the method: as §2
Rattus norvegicus [1] = test: Anticancer activity against Walker 256 carcinosarcoma in rats at a dose of 10 mg/kg [Active]; assay type: functional
Rattus norvegicus [2] = test: Anticancer activity against Walker 256 carcinosarcoma in rats at a dose of 50 mg/kg [Inactive]; assay type: functional

Row | Compound | MIC (Candida albicans) [µg/mL] | MIC (Enterococcus faecalis) [µg/mL] | MIC (Cryptococcus neoformans) [µg/mL] | MIC (Candida parapsilosis) [µg/mL] | MIC (Klebsiella pneumoniae) [µg/mL] | MIC (Escherichia coli) [µg/mL] | MIC (Staphylococcus aureus) [µg/mL] | MIC (Trichophyton benhamiae) [µg/mL] | MIC (Aspergillus fumigatus) [µg/mL] | MIC (Sporothrix schenckii) [µg/mL] | MIC (Pseudomonas aeruginosa) [µg/mL] | T/C (Rattus norvegicus [1]) [%] | T/C (Rattus norvegicus [2]) [%]
1 | CCOC(=O)c1[nH]nc2c(O)c3ccccc3c(O)c12 | 6.25 (≈ 23 µM) | 25 (≈ 91.8 µM) | 6.25 (≈ 23 µM) | 12.5 (≈ 45.9 µM) | 6.25 (≈ 23 µM) | 6.25 (≈ 23 µM) | 25 (≈ 91.8 µM) | 25 (≈ 91.8 µM) | 25 (≈ 91.8 µM) | 50 (≈ 184 µM) | > 50 |  | 
2 | C[C@@H]1[C@H](O)[C@@H](C)/C=C/C=C/C=C/C=C/C=C/C=C/C=C/[C@H](O[C@@H]2O[C@H](C)[C@@H](O)[C@H](N)[C@@H]2O)C[C@@H]2O[C@](O)(C[C@@H](O)C[C@@H](O)[C@H](O)CC[C@@H](O)C[C@@H](O)CC(=O)O[C@H]1C)C[C@H](O)[C@H]2C(=O)O [AMPHOTERICIN B] | 0.39 (≈ 0.422 µM) |  | 0.78 (≈ 0.844 µM) |  |  |  |  | 1.56 (≈ 1.69 µM) |  |  |  |  | 
3 | CCOC(=O)c1[nH]nc2c1C(=O)c1ccccc1C2=O | > 50 | 12.5 (≈ 46.3 µM) | > 50 | > 50 | 12.5 (≈ 46.3 µM) | 25 (≈ 92.5 µM) | 25 (≈ 92.5 µM) | > 50 | > 50 | > 50 | > 50 |  | 
4 | O=C1C=CC(=O)c2c(O)ccc(O)c21 [NAPHTHAZALIN] |  |  |  |  |  |  |  |  |  |  |  | 37 | 
5 | CNC(=O)c1[nH]nc2c1C(=O)c1ccccc1C2=O | > 50 | > 50 | > 50 | 50 (≈ 196 µM) | 25 (≈ 97.9 µM) | > 50 | > 50 | > 50 | > 50 | > 50 | > 50 |  | 
6 | O=C(NNc1ccc([N+](=O)[O-])cc1[N+](=O)[O-])c1[nH]nc2c(O)c3ccccc3c(O)c12 | 25 (≈ 58.9 µM) | > 50 | > 50 | > 50 | > 50 | > 50 | > 50 | > 50 | > 50 | > 50 | > 50 |  | 
7 | OC(Cn1cncn1)(Cn1cncn1)c1ccc(F)cc1F [FLUCONAZOLE] | 1 (≈ 3.27 µM) |  | 1 (≈ 3.27 µM) | 2 (≈ 6.53 µM) |  |  |  | 0.5 (≈ 1.63 µM) | 2 (≈ 6.53 µM) | 2 (≈ 6.53 µM) |  |  | 
8 | CCCCNC(=O)c1[nH]nc2c1C(=O)c1ccccc1C2=O | > 50 | > 50 | > 50 | > 50 | > 50 | > 50 | > 50 | > 50 | > 50 | > 50 | > 50 |  | 
9 | NNC(=O)c1[nH]nc2c1C(=O)c1ccccc1C2=O | > 50 | > 50 | > 50 | > 50 | > 50 | > 50 | > 50 | > 50 | > 50 | > 50 | > 50 |  | 
10 | NC[C@H]1O[C@H](O[C@H]2[C@H](O)[C@@H](O[C@H]3O[C@H](CO)[C@@H](O)[C@H](N)[C@H]3O)[C@H](N)C[C@@H]2N)[C@H](O)[C@@H](O)[C@@H]1O [KANAMYCIN] |  |  |  |  | 32 (≈ 66 µM) | 16 (≈ 33 µM) | 2 (≈ 4.13 µM) |  |  |  | > 128 |  | 
11 | O=C1c2ccccc2C(=O)c2[nH]ncc21 |  |  |  |  |  |  |  |  |  |  |  |  | 115
12 | NYSTATIN | 7.8 |  | 3.5 |  |  |  |  |  |  | 13.2 |  |  | 
13 | O=C1c2ccccc2C(=O)c2c1n[nH]c2C(=O)NNc1ccccc1 | > 50 | 25 (≈ 75.2 µM) | > 50 | > 50 | 12.5 (≈ 37.6 µM) | > 50 | > 50 | > 50 | > 50 | > 50 | > 50 |  | 
14 | C=CCNC(=O)c1[nH]nc2c1C(=O)c1ccccc1C2=O | > 50 | > 50 | > 50 | > 50 | 12.5 (≈ 44.4 µM) | 12.5 (≈ 44.4 µM) | > 50 | > 50 | > 50 | > 50 | > 50 |  | 
15 | NNC(=O)c1[nH]nc2c(O)c3ccccc3c(O)c12 | 25 (≈ 96.8 µM) | > 50 | 25 (≈ 96.8 µM) | > 50 | > 50 | > 50 | > 50 | > 50 | > 50 | > 50 | > 50 |  | 
16 | GENTAMICIN |  |  |  |  | 0.39 |  | 0.78 |  |  |  | 0.78 |  | 
17 | O=C1c2ccccc2C(=O)c2c1n[nH]c2C(=O)NCCO | > 50 | > 50 | > 50 | > 50 | 25 (≈ 87.6 µM) | 25 (≈ 87.6 µM) | > 50 | > 50 | > 50 | > 50 | > 50 |  | 
18 | Clc1ccc(COC(Cn2ccnc2)c2ccc(Cl)cc2Cl)c(Cl)c1 (stereo not given) [MICONAZOLE] | 25 (≈ 60.1 µM) |  | 12.5 (≈ 30 µM) |  |  |  |  | < 0.78 | 12.5 (≈ 30 µM) |  |  |  | 
